{"source": "ChEMBL document CHEMBL1649277", "about": "“Inhibition of herpesvirus replication by 5-substituted 4'-thiopyrimidine nucleosides” (Antimicrob Agents Chemother, 2009)", "key": {"[1]": {"experiment": "Selectivity index, ratio of CC50 for human Akata cells to EC50 for Epstein-Barr virus infected in human Akata cells", "format": "toxicity, cell-based", "conditions": "read-out: Ratio CC50/EC50"}, "[2]": {"experiment": "Antiviral activity against Human herpesvirus 6 GS infected in human HSB2 cells assessed as inhibition of viral replication after 7 days", "format": "functional, cell-based, Human herpesvirus 6 (strain GS)", "conditions": "Human betaherpesvirus 6A, HSB2, 168 h", "in_short": "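HSB-2 cells, 2 × 10^4 per well in RPMI 1640 with 10% FBS, received compound dilutions in triplicate wells. Cells were infected with HHV-6A strain GS and kept 7 days at 37°C. Total DNA was denatured and immobilized on nylon membrane. Viral DNA was then measured by digoxigenin-labeled probe hybridization and anti-hapten antibody detection with densitometric quantitation.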"}, "Human alphaherpesvirus 2 [3]": {"system": "Human alphaherpesvirus 2", "experiment": "Antiviral activity against HSV2 infected in BALB/c mouse assessed as virus-induced mortality rate at 10 mg/kg, po BID administered 72 hrs post infection", "format": "functional"}, "Human betaherpesvirus 5 [4]": {"system": "Human betaherpesvirus 5", "experiment": "Antiviral activity against human cytomegalovirus C8914-6 harboring UL97 I244V, L595F and UL54 L501F mutant gene infected in HFF after 8 to 10 days by plaque reduction assay", "format": "functional, organism-based", "conditions": "Human betaherpesvirus 5, C8914-6", "in_short": "(§1)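 Plaque reduction in confluent HFF with six serial dilutions (top 100 μM) and no immunoglobulin added. Virus was adsorbed 1 h on triplicate wells. Cells were incubated 8 days, stained with 0.017% neutral red in PBS, and plaques counted. EC50 is the concentration reducing plaque number by 50%.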"}, "Human alphaherpesvirus 2 [5]": {"system": "Human alphaherpesvirus 2", "experiment": "Antiviral activity against 4'-thioIDU-resistant HSV2 infected in HFF assessed as inhibition of viral DNA synthesis-associated incorporation in DNA by immunofluorescence assay", "format": "functional, organism-based", "in_short": "(§2)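 HFF on coverslips were infected with HSV-2 MS or the resistant isolate (MOI 0.2 PFU/cell) for 48 h. Cells were pulsed with BrdUrd or 10 μM test compound for 30 min before fixation. Incorporation was detected with a cross-reacting anti-BrdUrd monoclonal antibody, infected cells with anti-155-kDa nucleocapsid antibody, and nuclei with DAPI.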"}, "Human alphaherpesvirus 2 [6]": {"system": "Human alphaherpesvirus 2", "experiment": "Antiviral activity against HSV2 infected in BALB/c mouse assessed mean time to virus-induced death at 30 mg/kg, po BID administered 72 hrs post infection", "format": "functional"}, "Human alphaherpesvirus 1 [7]": {"system": "Human alphaherpesvirus 1", "experiment": "Antiviral activity against HSV1 SC16-S1 harboring TK A265T/C336Y mutant gene infected in HFF after 3 days by plaque reduction assay", "format": "functional, organism-based", "conditions": "Human alphaherpesvirus 1, SC16-S1, 72 h", "in_short": "(§3)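 Confluent HFF monolayers (passage <10) were infected in triplicate wells at 20–30 plaques per well, with 1 h adsorption and rocking every 15 min. Six serial dilutions (top 100 μM) were made in MEM with 2% FBS and pooled human immunoglobulin. Cells were incubated 3 days and stained with crystal violet. Plaques were counted, and EC50 was interpolated from plaque reduction.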"}, "Human alphaherpesvirus 2 [8]": {"system": "Human alphaherpesvirus 2", "experiment": "Antiviral activity against HSV2 MS infected in HFF assessed as inhibition of viral DNA synthesis-associated incorporation in DNA by immunofluorescence assay", "format": "functional, organism-based", "in_short": "as §2"}, "Human alphaherpesvirus 1 [9]": {"system": "Human alphaherpesvirus 1", "experiment": "Antiviral activity against HSV1 B-2006 harboring frameshift mutation at Q185 in TK infected in HFF after 3 days by plaque reduction assay", "format": "functional, organism-based", "conditions": "Human alphaherpesvirus 1, B-2006, 72 h", "in_short": "as §3"}, "Human betaherpesvirus 5 [10]": {"system": "Human betaherpesvirus 5", "experiment": "Antiviral activity against human cytomegalovirus 1117 harboring UL54 K513N mutant gene infected in HFF after 8 to 10 days by plaque reduction assay", "format": "functional, organism-based", "conditions": "Human betaherpesvirus 5, 1117", "in_short": "as §1"}, "Human gammaherpesvirus 4": {"system": "Human gammaherpesvirus 4", "experiment": "Antiviral activity against Epstein-Barr virus infected in human Akata cells after 72 hrs", "format": "functional, organism-based", "conditions": "human gammaherpesvirus 4, Akata", "in_short": "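Akata cells were kept in RPMI 1640 with 10% FBS. Compound ranged 100 to 0.032 μM. Latent cells were induced to lytic infection with 50 μg/ml goat anti-human IgG, and 4 × 10^4 cells were added per well. After 72 h, DNA was alkali/NaCl-denatured, blotted to nylon membrane, and viral DNA quantified by digoxigenin-probe hybridization with anti-hapten antibody detection.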"}, "Human alphaherpesvirus 2 [11]": {"system": "Human alphaherpesvirus 2", "experiment": "Antiviral activity against HSV2 infected in BALB/c mouse assessed mean time to virus-induced death at […], po BID administered 24 hrs post infection", "format": "functional"}, "Human alphaherpesvirus 2 [12]": {"system": "Human alphaherpesvirus 2", "experiment": "Antiviral activity against HSV2 infected in BALB/c mouse assessed as virus-induced mortality rate at 10 mg/kg, po BID administered 24 hrs post infection", "format": "functional"}, "Human alphaherpesvirus 2 [13]": {"system": "Human alphaherpesvirus 2", "experiment": "Antiviral activity against HSV2 infected in BALB/c mouse assessed as virus-induced mortality rate at 30 mg/kg, po BID administered 48 hrs post infection", "format": "functional"}, "Human alphaherpesvirus 2 [14]": {"system": "Human alphaherpesvirus 2", "experiment": "Antiviral activity against HSV2 AG-3 harboring TK Q105P mutant gene infected in HFF after 3 days by plaque reduction assay", "format": "functional, organism-based", "conditions": "Human alphaherpesvirus 2, AG-3, 72 h", "in_short": "as §3"}, "Human betaherpesvirus 5 [15]": {"system": "Human betaherpesvirus 5", "experiment": "Antiviral activity against human cytomegalovirus PFAB300 harboring UL54 L724V mutant gene infected in HFF after 8 to 10 days by plaque reduction assay", "format": "functional, organism-based", "conditions": "Human betaherpesvirus 5, PFAB300", "in_short": "as §1"}, "Human alphaherpesvirus 2 [16]": {"system": "Human alphaherpesvirus 2", "experiment": "Antiviral activity against HSV2 infected in BALB/c mouse assessed mean time to virus-induced death at 30 mg/kg, po BID administered 24 hrs post infection", "format": "functional"}, "Human alphaherpesvirus 2 [17]": {"system": "Human alphaherpesvirus 2", "experiment": "Antiviral activity against HSV2 infected in BALB/c mouse assessed mean time to virus-induced death at 10 mg/kg, po BID administered 72 hrs post infection", "format": "functional"}, "Human alphaherpesvirus 2 [18]": {"system": "Human alphaherpesvirus 2", "experiment": "Antiviral activity against HSV2 infected in BALB/c mouse assessed mean time to virus-induced death at […], po BID administered 48 hrs post infection", "format": "functional"}, "Human alphaherpesvirus 2 [19]": {"system": "Human alphaherpesvirus 2", "experiment": "Antiviral activity against HSV2 infected in BALB/c mouse assessed as virus-induced mortality rate at […], po BID administered 72 hrs post infection", "format": "functional"}, "[20]": {"experiment": "Selectivity index, ratio of CC50 for HFF to EC50 for human cytomegalovirus AD169 infected in HFF"}, "Human alphaherpesvirus 2 [21]": {"system": "Human alphaherpesvirus 2", "experiment": "Antiviral activity against HSV2 harboring frameshift mutation in TK infected in HFF after 3 days by plaque reduction assay", "format": "functional, organism-based", "conditions": "Human alphaherpesvirus 2, 72 h", "in_short": "as §3"}, "Human alphaherpesvirus 2 [22]": {"system": "Human alphaherpesvirus 2", "experiment": "Antiviral activity against HSV2 infected in BALB/c mouse assessed as virus-induced mortality rate at 30 mg/kg, po BID administered 72 hrs post infection", "format": "functional"}, "Human alphaherpesvirus 2 [23]": {"system": "Human alphaherpesvirus 2", "experiment": "Antiviral activity against 4'-thioIDU-resistant HSV2 infected in HFF after 3 days by plaque reduction assay", "format": "functional, organism-based", "conditions": "Human alphaherpesvirus 2, 72 h", "in_short": "as §3"}, "[24]": {"experiment": "Cytotoxicity against HFF after 3 days by MTS assay", "format": "cell-based", "conditions": "human, HFF cells"}, "[25]": {"experiment": "Selectivity index, ratio of CC50 for HFF to EC50 for HSV2 MS infected in HFF"}, "Human alphaherpesvirus 2 [26]": {"system": "Human alphaherpesvirus 2", "experiment": "Antiviral activity against HSV2 MS infected in HFF after 3 days by plaque reduction assay", "format": "functional, organism-based", "conditions": "Human alphaherpesvirus 2, MS, 72 h", "in_short": "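Confluent primary HFF monolayers (passage <10), triplicate wells, virus dosed at 20–30 plaques/well. Adsorption was 1 h with rocking every 15 min. Six serial dilutions, top 100 μM, were made in MEM with 2% FBS plus pooled human immunoglobulin. After 3 days, wells were stained with 0.1% crystal violet in 20% methanol and plaques counted microscopically. EC50 was interpolated.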"}, "Human alphaherpesvirus 2 [27]": {"system": "Human alphaherpesvirus 2", "experiment": "Selectivity ratio of EC50 for 4'-thioIDU-resistant HSV2 infected in HFF to EC50 for HSV2 MS infected in HFF", "format": "functional"}, "Human alphaherpesvirus 1 [28]": {"system": "Human alphaherpesvirus 1", "experiment": "Antiviral activity against HSV1 DM2.1 harboring frameshift mutation in TK infected in HFF after 3 days by plaque reduction assay", "format": "functional, organism-based", "conditions": "Human alphaherpesvirus 1, DM2.1, 72 h", "in_short": "as §3"}}, "note": "Activity calls are given as the source filed them. No cut-off for these calls is given here.", "data": [{"molecule": "O=c1[nH]c(=O)n([C@H]2C[C@H](O)[C@@H](CO)S2)cc1I", "values": [{"measurement": "selectivity ratio", "setting": "[1]", "result": "< 4.3"}, {"measurement": "EC50", "setting": "[2]", "result": "> 100", "unit": "µM"}, {"measurement": "Activity", "setting": "Human alphaherpesvirus 2 [3]", "result": 73, "unit": "%"}, {"measurement": "EC50", "setting": "Human betaherpesvirus 5 [4]", "result": 43, "unit": "µM"}, {"measurement": "inhibition", "setting": "Human alphaherpesvirus 2 [5]", "result": "inactive"}, {"measurement": "Time", "setting": "Human alphaherpesvirus 2 [6]", "result": 11.7, "unit": "days"}, {"measurement": "EC50", "setting": "Human alphaherpesvirus 1 [7]", "result": "> 444", "unit": "µM"}, {"measurement": "inhibition", "setting": "Human alphaherpesvirus 2 [8]", "result": "Active"}, {"measurement": "EC50", "setting": "Human alphaherpesvirus 1 [9]", "result": "> 444", "unit": "µM"}, {"measurement": "EC50", "setting": "Human betaherpesvirus 5 [10]", "result": 4.4, "unit": "µM"}, {"measurement": "EC50", "setting": "Human gammaherpesvirus 4", "result": "> 0.16", "unit": "µM"}, {"measurement": "Time", "setting": "Human alphaherpesvirus 2 [11]", "result": 8.2, "unit": "days"}, {"measurement": "Activity", "setting": "Human alphaherpesvirus 2 [12]", "result": 67, "unit": "%"}, {"measurement": "Activity", "setting": "Human alphaherpesvirus 2 [13]", "result": 100, "unit": "%"}, {"measurement": "EC50", "setting": "Human alphaherpesvirus 2 [14]", "result": "> 444", "unit": "µM"}, {"measurement": "EC50", "setting": "Human betaherpesvirus 5 [15]", "result": 25, "unit": "µM"}, {"measurement": "Time", "setting": "Human alphaherpesvirus 2 [16]", "result": 12.1, "unit": "days"}, {"measurement": "Time", "setting": "Human alphaherpesvirus 2 [17]", "result": 10.7, "unit": "days"}, {"measurement": "Time", "setting": "Human alphaherpesvirus 2 [18]", "result": 9.4, "unit": "days"}, {"measurement": "Activity", "setting": "Human alphaherpesvirus 2 [19]", "result": 100, "unit": "%"}, {"measurement": "Ratio CC50/EC50", "setting": "[20]", "result": ">17"}, {"measurement": "EC50", "setting": "Human alphaherpesvirus 2 [21]", "result": 77, "unit": "µM"}, {"measurement": "Activity", "setting": "Human alphaherpesvirus 2 [22]", "result": 100, "unit": "%"}, {"measurement": "EC50", "setting": "Human alphaherpesvirus 2 [23]", "result": 57, "unit": "µM"}, {"measurement": "CC50 at 72 h", "setting": "[24]", "result": "> 70", "unit": "µM"}, {"measurement": "Ratio CC50/EC50", "setting": "[25]", "result": "> 140"}, {"measurement": "EC50", "setting": "Human alphaherpesvirus 2 [26]", "result": 0.45, "unit": "µM"}, {"measurement": "Ratio EC50", "setting": "Human alphaherpesvirus 2 [27]", "result": 108}, {"measurement": "EC50", "setting": "Human alphaherpesvirus 1 [28]", "result": "> 444", "unit": "µM"}]}]}
